Results published in PMC3472128 (Structure (London, England : 1993), 2012).
Entries after “also recorded” stand apart in the source; their conditions may differ.

Assays:
Smurf1 WW1-WW2 [1] = target: T1, Smurf1 WW1-WW2 (Homo sapiens, UniProt Q9HCE7); experiment: ITC, Smad7 peptide vs Smurf1 WW1-WW2 pair; assay type: binding
T1 sequence (Q9HCE7 233-314 isoform Q9HCE7-2): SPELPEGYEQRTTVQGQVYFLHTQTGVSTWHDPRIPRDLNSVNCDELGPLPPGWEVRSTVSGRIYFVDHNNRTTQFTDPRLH
Method in brief: (§1)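 Nano ITC was run at 5, 15 and 25 °C, in Tris and in ammonium acetate at pH 7. Kd and stoichiometry come from fits. Each run was done at least three times with two protein expression batches.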

Smurf1 WW2 [2] = target: T2, Smurf1 WW2 (Homo sapiens, UniProt Q9HCE7); experiment: IM-MS, Smurf1 WW2 dimer population; assay type: binding
Method in brief: (§2)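 Traveling-wave ion mobility–mass spectrometry was run on the recombinant Smurf WW protein mixed with the Smad7 peptide. Monomer, dimer and trimer species carrying zero to three ligands were assigned by specific ionisation mass and characteristic drift time.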

[3] = tested on: Smurf1 WW1-WW2 Gln247 and Gln249 to Glu; experiment: ITC, Smad7 peptide vs Smurf1 WW1-WW2 Gln247 and Gln249 to Glu; assay type: binding, human
Smurf2 = experiment: NMR, Smad7 peptide binding to Smurf2; parameters: species or system human; conditions: triple resonance NMR; 285 K/298 K
[4] = tested on: Nedd4L WW2-WW3 mutant constructs (bind only one PY site); experiment: ITC, Smad7 peptide vs Nedd4L WW2-WW3 mutant constructs; assay type: binding, human; conditions: two WW2-WW3 mutant constructs that bind only one PY site
Smurf1 WW1 [5] = experiment: IM-MS, Smurf1 WW1 dimer population; assay type: binding, human
Method in brief: as §2

YAP WW2 = experiment: ITC, Smad7 peptide vs YAP WW2; assay type: binding, human; conditions: 15°C, weaker than YAP WW1
Smurf2 WW2 = experiment: ITC, Smad7 peptide vs Smurf2 WW2; assay type: binding, human
Nedd4L WW domains = experiment: ITC, preferred Nedd4L WW domain for Smad7 peptide; assay type: binding, human
Smurf1 WW1-WW2 pair = experiment: NMR, Smad7 peptide binding to Smurf1; parameters: species or system human; conditions: triple resonance NMR; 285 K/298 K
Nedd4L WW2-WW3 pair = experiment: ITC, Smad7 peptide vs Nedd4L WW2-WW3 pair; assay type: binding, human
YAP WW1-WW2 pair = YAP WW1-WW2 pair (Homo sapiens, UniProt P46937); experiment: ITC, YAP WW1-WW2 pair; assay type: binding
Chain of YAP WW1-WW2 pair (P46937 163-266 limits assumed): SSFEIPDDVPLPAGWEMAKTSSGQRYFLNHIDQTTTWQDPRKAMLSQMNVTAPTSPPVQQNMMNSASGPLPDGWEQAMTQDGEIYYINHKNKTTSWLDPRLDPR

Smurf1 WW1-WW2 Arg243Glu = experiment: ITC, Smad7 peptide vs Smurf1 WW1-WW2 Arg243Glu; assay type: binding, human
Smurf2 WW2-WW3 [6] = target: T3, Smurf2 WW2-WW3 (Homo sapiens, UniProt Q9HAU4); experiment: IM-MS, complexes of Smurf2 WW2-WW3 with Smad7 peptide; assay type: binding; conditions: protein concentrations used in ITC (30–50 μM)
T3 sequence (Q9HAU4 250-333 limits assumed): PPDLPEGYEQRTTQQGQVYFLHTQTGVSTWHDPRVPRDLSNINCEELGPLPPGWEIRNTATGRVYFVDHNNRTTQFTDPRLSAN

[7] = target: Nedd4L WW2 domain Lys378Glu (Homo sapiens, UniProt Q96PU5, K398E); experiment: ITC, Smad7 peptide vs Nedd4L WW2 Lys378Glu; assay type: binding
Chain of Nedd4L WW2 domain Lys378Glu (Q96PU5 384-423 K398E): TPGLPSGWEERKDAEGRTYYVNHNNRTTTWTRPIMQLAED

[8] = target: Nedd4L WW2 domain Arg380Glu (Homo sapiens, UniProt Q96PU5, R400E); experiment: ITC, Smad7 peptide vs Nedd4L WW2 Arg380Glu; assay type: binding
Chain of Nedd4L WW2 domain Arg380Glu (Q96PU5 384-423 R400E): as the sequence (Q96PU5 384-423 K398E) above, with E15K, R17E counted along it

[9] = target: four independent Nedd4L WW domains; experiment: ITC, Smad7 peptide vs independent Nedd4L WW domains; assay type: binding, human; conditions: each of the four independent WW domains, values shown in Figure 1B only
[10] = target: Smurf1 WW2 domain Arg295Glu (Homo sapiens, UniProt Q9HCE7, R321E); experiment: ITC, Smad7 peptide vs Smurf1 WW2 Arg295Glu; assay type: binding
Chain of Smurf1 WW2 domain Arg295Glu (Q9HCE7 303-340 R321E limits assumed): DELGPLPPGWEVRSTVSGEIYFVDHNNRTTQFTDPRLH

Smurf1 WW1-WW2 Gln249Glu = experiment: ITC, Smad7 peptide vs Smurf1 WW1-WW2 Gln249Glu; assay type: binding, human
Smurf1 WW2 [11] = target: T2, Smurf1 WW2; experiment: ITC, Smad7 peptide vs Smurf1 WW2; assay type: binding
Smurf2 WW2-WW3 [12] = target: T3, Smurf2 WW2-WW3; experiment: ITC, Smad7 peptide vs Smurf2 WW2-WW3 pair; assay type: binding
Method in brief: as §1

[13] = tested on: three possible Nedd4L WW-WW pairs; experiment: ITC, Smad7 peptide vs Nedd4L WW-WW pairs; assay type: binding, human
Smurf1 WW1-WW2 [14] = target: T1, Smurf1 WW1-WW2; experiment: IM-MS, complexes of Smurf1 WW1-WW2 with Smad7 peptide; assay type: binding; conditions: protein concentrations used in ITC (30–50 μM)
Smurf1 WW1 [15] = experiment: ITC, Smad7 peptide vs Smurf1 WW1; assay type: binding, human
Smurf2 WW3 domain R312E = Smurf2 WW3 domain R312E (Homo sapiens, UniProt Q9HAU4, R312E); experiment: ITC, Smad7 peptide vs Smurf2 WW3 R312E; assay type: binding
Chain of Smurf2 WW3 domain R312E (Q9HAU4 297-333 R312E limits assumed): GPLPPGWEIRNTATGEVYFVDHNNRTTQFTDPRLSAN

[16] = target: Nedd4L WW2 domain Lys378/Arg380 to Glu (Homo sapiens, UniProt Q96PU5, K398E/R400E); experiment: ITC, Smad7 peptide vs Nedd4L WW2 double mutant; assay type: binding
Chain of Nedd4L WW2 domain Lys378/Arg380 to Glu (Q96PU5 384-423 K398E/R400E): as the sequence (Q96PU5 384-423 K398E) above, with R17E counted along it

Smurf1 WW1-WW2 Arg243Ala = experiment: ITC, Smad7 peptide vs Smurf1 WW1-WW2 Arg243Ala; assay type: binding, human
YAP WW1 domain = YAP WW1 domain (Homo sapiens, UniProt P46937); experiment: ITC, Smad7 peptide vs YAP WW1; assay type: binding
Chain of YAP WW1 domain (P46937 163-206): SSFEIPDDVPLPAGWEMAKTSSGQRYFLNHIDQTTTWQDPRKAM

HA-YAP = experiment: Immunoprecipitation of Smad7 with HA-YAP in HEK293T cells; assay type: cell-based, human; conditions: full-length Smad7 wild type or variants with HA-YAP
Method in brief: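 HEK293T cells were transfected with epitope-tagged constructs (HA-YAP with full-length Smad7 wild type or variants) and treated where indicated with TGF-β1 at 100 pM. Lysates were immunoprecipitated with anti-Flag antibody, then immunoblotted with antibodies against the tags.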

Ac-ELESPPPPYSRYPMD-NH2 [Smad7 peptide] was tested. Which stoichiometry (Smurf1 WW1-WW2 [1]; ITC, 15 °C, Tris buffer) did it give?
The stoichiometry was 0.7.

What about the stoichiometry (Smurf1 WW1-WW2 [1]; ITC, all temperatures) of the same substance?
Its stoichiometry is less than 1.

What about the Kd (Smurf1 WW1-WW2 [1]; affinity (KD), ITC, 15 °C, Tris buffer (Figure 1C), at least three times, two protein expression batches) of the same substance?
Its Kd is 1700 ± 300 nM.

And the “affinity increase due to the WW domain pair” value (Smurf1 WW1-WW2 [1]; pair versus Smurf1 WW2 at a given temperature)?
Its value is “about 2 fold”.

What about the “dimer population in the presence of peptide” value (Smurf1 WW2 [2]) of the same substance?
Its value is “reduced”.

What about the reduction of affinity [3] of the same substance?
The reduction of affinity was 3 fold.

What about the “WW domain used for interaction” value (Smurf2) of the same substance?
The value was “the WW3 for Smurf2”.

What about the peptide affinity [4] of the same substance?
Its peptide affinity is “close to those of the single domains”.

And the “dimer population in the presence of peptide” value (Smurf1 WW1 [5])?
Its value is “unaffected”.

And the “dissociation constant relative to WW1” value (YAP WW2)?
The value was 9 fold.

What about the affinity (Smurf2 WW2) of the same substance?
Its affinity is “very low affinity”.

And the “preferred WW domain” value (Nedd4L WW domains)?
The value was “preferentially uses WW2”.

What about the “WW domain used for interaction” value (Smurf1 WW1-WW2 pair) of the same substance?
The value was “using the WW2 domain”.

What about the “stoichiometry (peptide per protein)” value (Nedd4L WW2-WW3 pair) of the same substance?
The value was “two equivalents of peptide per protein”.

And the Kd (YAP WW1-WW2 pair)?
Its Kd is 9.8 ± 0.9 µM.

And the “affinity, WW1-WW2 pair versus independent WW1” value (YAP WW1-WW2 pair; ITC)?
The value was “binds slightly worse than the isolated WW1”.

And the “stoichiometry N” value (YAP WW1-WW2 pair; ITC, 15°C)?
Its value is 1.

And the reduction of affinity (Smurf1 WW1-WW2 Arg243Glu)?
The reduction of affinity was 10 fold.

And the species detected (Smurf2 WW2-WW3 [6])?
The species detected was “dimers with one or with two bound ligands and trimers”.

What about the Kd [7] of the same substance?
The Kd was 23.5 ± 1.5 µM.

And the Kd [8]?
Its Kd is 15.4 ± 3.5 µM.

What about the dissociation constants [9] of the same substance?
Its dissociation constants is “in the μM range”.

What about the Kd [10] of the same substance?
Its Kd is 48.6 ± 6.4 µM.

And the “decrease of binding affinity” value ([10]; R295E versus wild type)?
Its value is “approximately 8 fold”.

And the reduction of affinity (Smurf1 WW1-WW2 Gln249Glu)?
The reduction of affinity was 3 fold.

What about the Kd (Smurf1 WW2 [11]) of the same substance?
The Kd was 4.1 ± 0.6 µM.

What about the stoichiometry (Smurf1 WW2 [11]; ITC, independent WW2, 15 °C, Tris buffer) of the same substance?
Its stoichiometry is 1.

What about the stoichiometry (Smurf2 WW2-WW3 [12]; ITC, all temperatures) of the same substance?
Its stoichiometry is less than 1.

And the Kd (Smurf2 WW2-WW3 [12]; affinity (KD), ITC, 15 °C)?
Its Kd is 1700 ± 300 nM.

And the “affinity increase due to the WW domain pair” value (Smurf2 WW2-WW3 [12]; pair versus Smurf2 WW3 at a given temperature)?
The value was “about 2 fold”.

What about the “effect of domain pairs on affinity” value ([13]; in vitro, versus single domains) of the same substance?
Its value is “does not increase the affinity in vitro”.

What about the dissociation constants ([13]; three possible WW-WW pairs, values shown in Figure 1B only) of the same substance?
The dissociation constants was “in the μM range”.

And the species detected (Smurf1 WW1-WW2 [14])?
Its species detected is “monomeric complexes, protein dimers bound to only one ligand, dimers bound to two ligands and higher order species; also recorded: dimers with one or with two bound ligands and trimers”.

And the affinity (Smurf1 WW1 [15])?
The affinity was “very low affinity”.

And the Kd (Smurf2 WW3 domain R312E)?
The Kd was 34.2 ± 1.6 µM.

What about the Kd [16] of the same substance?
The Kd was 27.3 ± 2.2 µM.

What about the reduction of affinity (Smurf1 WW1-WW2 Arg243Ala) of the same substance?
Its reduction of affinity is 3 fold.

What about the Kd (YAP WW1 domain) of the same substance?
The Kd was 6.9 ± 0.28 µM.

What about the “preferred WW domain” value (YAP WW1 domain; ITC, 15°C) of the same substance?
The value was “YAP WW1 domain preferentially binds”.

How did the “binding to HA-YAP in immunoprecipitation” value (HA-YAP) turn out when “Smad7: full-length protein Smad7 (wild type), flag epitope-tagged, expressed in HEK293T” was run?
Its value is “binding is observed”.
